Experimental data reported in ChEMBL document CHEMBL1138144 (J Med Chem, 2006).

Assays:
[1] = biological target: T1, Sodium-dependent serotonin transporter (Homo sapiens, UniProt P31645); experiment: Displacement of [125I]RTI-55 from human SERT expressed in HEK293 cells; assay type: cell-based
How it was run: (§1)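 Membranes from HEK293 cells expressing hDAT or hSERT, grown to 80% confluence, lysed in 2 mM HEPES/1 mM EDTA, spun and resuspended in 0.32 M sucrose. About 10–15 µg protein preincubated 10 min with compound in Krebs-HEPES pH 7.4 (0.1% DMSO final). Filtered on GF/C. Non-specific binding: 5 µM mazindol (DAT) or 5 µM imipramine (SERT). Duplicates, 2–3 experiments, IC50 converted to Ki by Cheng-Prusoff.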

[2] = biological target: 5-hydroxytryptamine receptor 1B (Homo sapiens, UniProt P28222); experiment: Inhibitory activity against 5HT1B
[3] = biological target: T2, 5-hydroxytryptamine receptor 1A (Homo sapiens, UniProt P08908); experiment: Inhibitory activity against 5HT1A
T2 sequence (P08908 whole entry): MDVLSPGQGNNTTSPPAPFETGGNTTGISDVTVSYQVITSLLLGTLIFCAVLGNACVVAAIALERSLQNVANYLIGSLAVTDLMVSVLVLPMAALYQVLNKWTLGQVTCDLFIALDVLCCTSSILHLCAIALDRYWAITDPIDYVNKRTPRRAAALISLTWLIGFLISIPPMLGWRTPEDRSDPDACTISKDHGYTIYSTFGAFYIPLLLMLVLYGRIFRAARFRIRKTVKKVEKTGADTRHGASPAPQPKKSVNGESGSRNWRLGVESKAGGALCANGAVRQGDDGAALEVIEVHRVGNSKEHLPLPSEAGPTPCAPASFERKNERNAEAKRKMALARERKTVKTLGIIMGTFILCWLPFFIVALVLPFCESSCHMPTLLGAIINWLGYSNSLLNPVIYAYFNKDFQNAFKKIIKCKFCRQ

[4] = biological target: T3, Sodium-dependent noradrenaline transporter (Homo sapiens, UniProt P23975); experiment: Displacement of [125I]RTI-55 from human NET expressed in HEK293 cells; assay type: cell-based
[5] = biological target: T4, Sodium-dependent dopamine transporter (Homo sapiens, UniProt Q01959); experiment: Displacement of [125I]RTI-55 from human DAT expressed in HEK293 cells; assay type: cell-based; how it was run: as §1
[6] = biological target: T5, 5-hydroxytryptamine receptor 2C (Homo sapiens, UniProt P28335); experiment: Inhibitory activity against 5HT1C
T5 sequence (P28335 whole entry): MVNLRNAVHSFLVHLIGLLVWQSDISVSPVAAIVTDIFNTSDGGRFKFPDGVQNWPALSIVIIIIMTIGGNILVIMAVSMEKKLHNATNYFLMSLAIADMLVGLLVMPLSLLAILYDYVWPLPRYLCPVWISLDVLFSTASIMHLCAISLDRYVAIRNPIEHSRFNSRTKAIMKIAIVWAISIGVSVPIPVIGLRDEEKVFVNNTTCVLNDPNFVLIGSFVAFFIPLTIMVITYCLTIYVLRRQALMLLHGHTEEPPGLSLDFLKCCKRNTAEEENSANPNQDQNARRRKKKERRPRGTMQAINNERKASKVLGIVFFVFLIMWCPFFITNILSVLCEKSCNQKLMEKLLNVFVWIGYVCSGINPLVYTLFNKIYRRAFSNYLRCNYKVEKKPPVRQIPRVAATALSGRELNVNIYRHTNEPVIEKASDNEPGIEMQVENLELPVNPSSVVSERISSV

D(3) dopamine receptor = D(3) dopamine receptor (Homo sapiens, UniProt P35462); experiment: Inhibitory activity against dopamine D3
D(1A) dopamine receptor = D(1A) dopamine receptor (Homo sapiens, UniProt P21728); experiment: Inhibitory activity against dopamine D1
D(2) dopamine receptor = D(2) dopamine receptor (Homo sapiens, UniProt P14416); experiment: Inhibitory activity against dopamine D2
[7] = biological target: T3, Sodium-dependent noradrenaline transporter; experiment: Inhibition of [3H] norepinephrine uptake into human NET expressed in HEK293 cells; assay type: functional, cell-based
[8] = biological target: T4, Sodium-dependent dopamine transporter; experiment: Inhibition of [3H] dopamine uptake into human DAT expressed in HEK293 cells; assay type: functional, cell-based
How it was run: (§2)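 Confluent HEK293 cells expressing hDAT or hSERT, scraped into Krebs-HEPES. Preincubated 10 min at 25°C with compound (0.1% DMSO final). Uptake started with [3H]dopamine or [3H]serotonin (20 nM final) and stopped after 10 min by filtration on PEI-soaked GF/C filters. Non-specific uptake: 5 µM mazindol (DAT) or 5 µM imipramine (SERT). IC50 from triplicate 6-concentration curves, 2–3 independent determinations.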

[9] = biological target: T1, Sodium-dependent serotonin transporter; experiment: Inhibition of [3H] serotonin uptake into human SERT expressed in HEK293 cells; assay type: functional, cell-based; how it was run: as §2

Sequence of D(3) dopamine receptor (P35462 whole entry): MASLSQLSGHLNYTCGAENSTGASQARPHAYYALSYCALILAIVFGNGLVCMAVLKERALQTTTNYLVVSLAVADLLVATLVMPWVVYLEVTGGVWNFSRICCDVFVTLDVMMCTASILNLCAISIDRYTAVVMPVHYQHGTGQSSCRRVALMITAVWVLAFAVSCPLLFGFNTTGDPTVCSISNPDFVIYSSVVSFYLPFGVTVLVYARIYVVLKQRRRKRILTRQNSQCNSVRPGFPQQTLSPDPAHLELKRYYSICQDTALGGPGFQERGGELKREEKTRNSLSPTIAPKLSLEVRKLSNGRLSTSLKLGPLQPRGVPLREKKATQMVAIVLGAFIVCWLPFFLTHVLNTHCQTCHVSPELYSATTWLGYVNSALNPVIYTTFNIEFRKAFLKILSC
T1 sequence (P31645 whole entry): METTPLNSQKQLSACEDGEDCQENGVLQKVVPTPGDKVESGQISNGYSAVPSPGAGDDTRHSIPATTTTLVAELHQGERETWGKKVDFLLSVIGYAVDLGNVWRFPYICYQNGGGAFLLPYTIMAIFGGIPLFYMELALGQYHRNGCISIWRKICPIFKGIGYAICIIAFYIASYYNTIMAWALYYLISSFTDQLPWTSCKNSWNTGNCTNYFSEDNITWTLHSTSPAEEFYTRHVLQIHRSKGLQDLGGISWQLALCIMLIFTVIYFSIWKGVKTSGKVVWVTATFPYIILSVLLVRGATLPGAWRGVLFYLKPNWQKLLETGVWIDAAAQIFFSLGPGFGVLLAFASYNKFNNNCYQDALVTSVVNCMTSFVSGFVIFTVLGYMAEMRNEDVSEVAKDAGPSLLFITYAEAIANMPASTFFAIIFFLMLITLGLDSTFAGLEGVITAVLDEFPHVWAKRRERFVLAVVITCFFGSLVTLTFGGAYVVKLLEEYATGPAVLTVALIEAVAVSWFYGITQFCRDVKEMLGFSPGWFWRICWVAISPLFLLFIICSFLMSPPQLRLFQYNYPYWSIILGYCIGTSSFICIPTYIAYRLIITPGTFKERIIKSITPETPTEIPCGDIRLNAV
Sequence of D(2) dopamine receptor (P14416 whole entry): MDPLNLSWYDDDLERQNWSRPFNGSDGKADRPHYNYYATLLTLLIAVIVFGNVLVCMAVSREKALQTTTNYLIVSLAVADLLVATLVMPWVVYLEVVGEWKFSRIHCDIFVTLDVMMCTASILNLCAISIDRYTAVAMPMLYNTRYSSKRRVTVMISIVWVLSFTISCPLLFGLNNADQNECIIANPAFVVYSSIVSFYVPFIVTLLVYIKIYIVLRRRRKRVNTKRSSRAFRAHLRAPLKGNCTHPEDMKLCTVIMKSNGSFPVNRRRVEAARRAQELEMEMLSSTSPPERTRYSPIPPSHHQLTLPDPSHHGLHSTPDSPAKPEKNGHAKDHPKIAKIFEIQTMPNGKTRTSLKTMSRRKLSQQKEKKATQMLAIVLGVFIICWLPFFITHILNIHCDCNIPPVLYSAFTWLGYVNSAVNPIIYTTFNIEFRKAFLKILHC
T3 sequence (P23975 whole entry): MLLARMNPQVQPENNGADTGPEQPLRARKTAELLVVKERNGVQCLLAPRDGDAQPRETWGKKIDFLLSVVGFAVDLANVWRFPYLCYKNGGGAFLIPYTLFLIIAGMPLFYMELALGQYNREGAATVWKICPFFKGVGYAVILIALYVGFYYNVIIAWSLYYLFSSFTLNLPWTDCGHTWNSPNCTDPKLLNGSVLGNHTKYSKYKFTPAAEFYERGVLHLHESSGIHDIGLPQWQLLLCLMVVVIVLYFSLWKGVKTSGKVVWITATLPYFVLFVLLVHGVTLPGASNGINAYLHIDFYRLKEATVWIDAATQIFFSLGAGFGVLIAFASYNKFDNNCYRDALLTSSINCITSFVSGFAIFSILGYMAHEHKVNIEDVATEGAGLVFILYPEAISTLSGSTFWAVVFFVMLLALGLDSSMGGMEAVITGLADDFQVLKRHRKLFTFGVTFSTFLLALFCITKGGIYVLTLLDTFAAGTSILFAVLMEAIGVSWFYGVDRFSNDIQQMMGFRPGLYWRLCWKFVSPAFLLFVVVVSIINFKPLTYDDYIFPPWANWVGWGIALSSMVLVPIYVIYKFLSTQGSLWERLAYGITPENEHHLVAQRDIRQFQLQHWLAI
Sequence of 5-hydroxytryptamine receptor 1B (P28222 whole entry): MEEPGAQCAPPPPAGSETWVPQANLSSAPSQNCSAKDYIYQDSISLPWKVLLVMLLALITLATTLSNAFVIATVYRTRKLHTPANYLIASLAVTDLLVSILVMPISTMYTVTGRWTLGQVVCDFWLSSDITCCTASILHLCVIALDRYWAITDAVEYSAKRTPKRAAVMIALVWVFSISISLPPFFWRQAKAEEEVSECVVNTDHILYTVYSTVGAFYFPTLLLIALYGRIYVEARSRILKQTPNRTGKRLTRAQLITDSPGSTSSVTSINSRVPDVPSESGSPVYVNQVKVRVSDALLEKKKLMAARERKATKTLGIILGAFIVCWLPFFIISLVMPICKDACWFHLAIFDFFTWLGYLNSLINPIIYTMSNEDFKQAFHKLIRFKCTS
T4 sequence (Q01959 whole entry): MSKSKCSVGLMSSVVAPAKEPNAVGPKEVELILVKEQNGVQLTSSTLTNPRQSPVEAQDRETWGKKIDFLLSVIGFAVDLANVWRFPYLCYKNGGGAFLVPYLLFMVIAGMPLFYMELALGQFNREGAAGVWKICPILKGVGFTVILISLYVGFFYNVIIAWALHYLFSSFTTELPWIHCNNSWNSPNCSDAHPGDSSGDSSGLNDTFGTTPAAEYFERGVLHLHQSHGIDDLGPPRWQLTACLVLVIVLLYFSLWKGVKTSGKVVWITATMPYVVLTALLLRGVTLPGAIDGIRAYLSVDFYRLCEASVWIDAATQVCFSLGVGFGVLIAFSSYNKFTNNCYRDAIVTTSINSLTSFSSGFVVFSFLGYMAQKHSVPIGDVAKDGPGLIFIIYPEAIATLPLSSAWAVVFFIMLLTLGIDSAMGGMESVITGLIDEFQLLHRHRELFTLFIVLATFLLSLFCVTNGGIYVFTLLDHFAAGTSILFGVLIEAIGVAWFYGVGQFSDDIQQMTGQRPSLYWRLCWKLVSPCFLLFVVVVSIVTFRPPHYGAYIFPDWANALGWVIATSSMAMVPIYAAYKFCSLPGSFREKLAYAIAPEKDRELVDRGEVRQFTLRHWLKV
Sequence of D(1A) dopamine receptor (P21728 whole entry): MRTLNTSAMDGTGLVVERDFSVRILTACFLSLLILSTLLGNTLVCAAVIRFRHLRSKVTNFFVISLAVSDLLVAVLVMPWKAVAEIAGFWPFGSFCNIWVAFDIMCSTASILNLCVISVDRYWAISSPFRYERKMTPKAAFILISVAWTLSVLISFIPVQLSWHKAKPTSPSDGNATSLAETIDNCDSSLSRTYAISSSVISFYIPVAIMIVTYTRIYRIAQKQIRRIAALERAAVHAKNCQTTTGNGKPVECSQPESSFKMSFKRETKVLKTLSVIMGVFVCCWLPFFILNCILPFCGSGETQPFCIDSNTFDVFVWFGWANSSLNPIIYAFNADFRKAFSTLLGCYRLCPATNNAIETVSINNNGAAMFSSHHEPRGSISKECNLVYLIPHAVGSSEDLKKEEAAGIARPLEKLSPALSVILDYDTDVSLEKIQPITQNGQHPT

| SMILES | Ki [1] [nM] | IC50 [2] [nM] | IC50 [3] [nM] | Ki [4] [nM] | Ki [5] [nM] | IC50 [6] [nM] | IC50 (D(3) dopamine receptor) [nM] | IC50 (D(1A) dopamine receptor) [nM] | IC50 (D(2) dopamine receptor) [nM] | IC50 [7] [nM] | IC50 [8] [nM] | IC50 [9] [nM] |
| --- | --- | --- | --- | --- | --- | --- | --- | --- | --- | --- | --- | --- |
| CCC(CC(=O)c1ccc(C)cc1)N1CCCC1 (stereo unspecified) | > 10000 | > 10000 | > 10000 | > 10000 | > 10000 | > 10000 | > 10000 | > 10000 | > 10000 |  |  |  |
| CCCC(C(=O)c1cccc(C)c1)N1CCCC1 (stereo unspecified) | 5900 | > 10000 | > 10000 | 216 | 51 | > 10000 | > 10000 | > 10000 | > 10000 | 9.4 | 62.9 |  |
| CCCC(C(=O)c1ccc2ccccc2c1)N1CCCC1 (stereo unspecified) | 33.1 | > 10000 | > 10000 | 136 | 20.1 | > 10000 | > 10000 | > 10000 | > 10000 | 11.7 | 40 | 46 |
| CCCC(C(=O)c1ccc(OC)cc1)N1CCCC1 (stereo unspecified) | 4080 | > 10000 | > 10000 | 2600 | 329 | > 10000 | > 10000 | > 10000 | > 10000 | 235 | 283 | 2430 |
| CCCC(C(=O)c1ccc(O)cc1)N1CCCC1 (stereo unspecified) | > 10000 | > 10000 | > 10000 | 1290 | 125 | > 10000 | > 10000 | > 10000 | > 10000 | 86.7 | 49.7 |  |
| CCCC(C(=O)c1ccc(-c2ccco2)cc1)N1CCCC1 (stereo unspecified) | 3330 |  |  | 95 | 105 |  |  |  |  | 93 | 122 | 2180 |
| CCCC(C(=O)c1ccc(C(F)(F)F)cc1)N1CCCC1 (stereo unspecified) | 959 | > 10000 | > 10000 | > 10000 | > 10000 | > 10000 | > 10000 | > 10000 | > 10000 |  |  | 1030 |
| CCCC(C(=O)c1ccc(NC(C)=O)cc1)N1CCCC1 (stereo unspecified) | > 10000 | > 10000 | > 10000 | 4000 | 30.2 | > 10000 | > 10000 | > 10000 | > 10000 | 317 | 67.9 |  |
| CCC(CC(=O)c1ccc(Cl)c(Cl)c1)N1CCCC1 (stereo unspecified) | 3900 | > 10000 | > 10000 | > 10000 | 8440 | > 10000 | > 10000 | > 10000 | > 10000 |  | > 10000 | 1780 |
| CCC[C@@H](C(=O)c1ccc(C)cc1)N1CCCC1 | 2220 | > 10000 | > 10000 | 109 | 18.1 | > 10000 | > 10000 | > 10000 | > 10000 | 11.3 | 16.3 | 1070 |
| CC#Cc1ccc(C(=O)C(CCC)N2CCCC2)cc1 (stereo unspecified) | 6700 |  |  | 69.8 | 61 |  |  |  |  | 19.3 | 11.8 | 3300 |
| CCCC(C(=O)c1ccc(Cl)c(Cl)c1)N1CCCC1 (stereo unspecified) | 199 |  |  | 37.8 | 11.5 |  |  |  |  | 21 | 43 | 600 |
| C=CCC(C(=O)c1ccc(Cl)c(Cl)c1)N1CCCC1 (stereo unspecified) | 1060 |  |  | 509 | 39.9 |  |  |  |  | 24.9 | 18.3 | 440 |
| CCCC(C(=O)c1ccc(Cl)c(Cl)c1)N1CCCCC1 (stereo unspecified) | 2460 |  |  | 2350 | 144 |  |  |  |  | 800 | 666 | > 10000 |
| CCCCNC(CCC)C(=O)c1ccc(Cl)c(Cl)c1 (stereo unspecified) | 5080 |  |  | 4200 | 520 |  |  |  |  | 2520 | 1190 | > 10000 |
| CCCC(C(=O)c1ccccc1C)N1CCCC1 (stereo unspecified) | 3720 | > 10000 | > 10000 | 425 | 59.7 | > 10000 | > 10000 | > 10000 | > 10000 | 19.7 | 63 | 2020 |
| CCCC(C(=O)c1ccc(C)cc1)N1CCCC1 (stereo unspecified) [PYROVALERONE] | 3770 |  |  | 195 | 21.4 |  |  |  |  | 28.3 | 52 | 2780 |
| CCCC(C(=O)c1ccc(-c2cccs2)cc1)N1CCCC1 (stereo unspecified) | 3320 | > 10000 | > 10000 | 370 | 460 | > 10000 | > 10000 | > 10000 | > 10000 | 263 | 539 | 1960 |
| CCCC(C(=O)c1ccc([N+](=O)[O-])cc1)N1CCCC1 (stereo unspecified) | 2460 |  |  | 2690 | 266 |  |  |  |  | 531 | 1110 | 1110 |
